Assay results: PMC5621377 (Clinical cancer research : an official journal of the …, 2016)

System: patients with Rb+ advanced solid tumors or lymphomas
Assay: Safety assessments, adverse events
Format: in vivo, human
Summary of the method: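 Oral test compound given daily 3-weeks-on/1-week-off in 28-day cycles, with doses escalated by a Bayesian logistic regression model with overdose control. Safety assessments, including ECGs, were done at baseline and at regular intervals. AEs were graded by CTCAE v4.0 and classed as suspected related to treatment. All patients dosed at least once were included; summaries were descriptive per dose level.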

[1] = 50 mg 3-weeks-on/1-week-off, n = 4
[2] = 70 mg 3-weeks-on/1-week-off, n = 2
[3] = 140 mg 3-weeks-on/1-week-off, n = 4
[4] = 260 mg 3-weeks-on/1-week-off, n = 4
[5] = 280 mg 3-weeks-on/1-week-off, n = 4
[6] = 350 mg 3-weeks-on/1-week-off, n = 5
[7] = 400 mg 3-weeks-on/1-week-off, n = 5

CN(C)C(=O)c1cc2cnc(Nc3ccc(N4CCNCC4)cn3)nc2n1C1CCCC1 [ribociclib]
1 (20) n (%): Appetite decreased, Grade All, AE suspected related to study treatment [6] | Diarrhea, Grade All, AE suspected related to study treatment [6] | Fatigue, Grade All, AE suspected related to study treatment [6] | Lymphopenia, Grade 3/4, AE suspected related to study treatment [6] | Lymphopenia, Grade All, AE suspected related to study treatment [6] | Neutropenia, Grade All, AE suspected related to study treatment [6] | Blood creatinine increased, Grade All, AE suspected related to study treatment [7] | Fatigue, Grade All, AE suspected related to study treatment [7] | Leukopenia, Grade All, AE suspected related to study treatment [7]
2 (50) n (%): Fatigue, Grade All, AE suspected related to study treatment [1] | Lymphopenia, Grade All, AE suspected related to study treatment [4] | Appetite decreased, Grade All, AE suspected related to study treatment [5] | Nausea, Grade All, AE suspected related to study treatment [5]
1 (50) n (%): Nausea, Grade All, AE suspected related to study treatment [2] | Vomiting, Grade All, AE suspected related to study treatment [2]
3 (75) n (%): Fatigue, Grade All, AE suspected related to study treatment [3]
3 (60) n (%): Blood creatinine increased, Grade All, AE suspected related to study treatment [6]
0 n (%): Anemia, Grade 3/4, AE suspected related to study treatment [1] | Anemia, Grade All, AE suspected related to study treatment [1] | Appetite decreased, Grade 3/4, AE suspected related to study treatment [1] | Appetite decreased, Grade All, AE suspected related to study treatment [1] | Blood creatinine increased, Grade 3/4, AE suspected related to study treatment [1] | Blood creatinine increased, Grade All, AE suspected related to study treatment [1] | Diarrhea, Grade 3/4, AE suspected related to study treatment [1] | Diarrhea, Grade All, AE suspected related to study treatment [1] | Fatigue, Grade 3/4, AE suspected related to study treatment [1] | Leukopenia, Grade 3/4, AE suspected related to study treatment [1] | Leukopenia, Grade All, AE suspected related to study treatment [1] | Lymphopenia, Grade 3/4, AE suspected related to study treatment [1] | Lymphopenia, Grade All, AE suspected related to study treatment [1] | Nausea, Grade 3/4, AE suspected related to study treatment [1] | Nausea, Grade All, AE suspected related to study treatment [1] | Neutropenia, Grade 3/4, AE suspected related to study treatment [1] | Neutropenia, Grade All, AE suspected related to study treatment [1] | Thrombocytopenia, Grade 3/4, AE suspected related to study treatment [1] | Thrombocytopenia, Grade All, AE suspected related to study treatment [1] | Vomiting, Grade 3/4, AE suspected related to study treatment [1] | Vomiting, Grade All, AE suspected related to study treatment [1] | Anemia, Grade 3/4, AE suspected related to study treatment [2] | Anemia, Grade All, AE suspected related to study treatment [2] | Appetite decreased, Grade 3/4, AE suspected related to study treatment [2] | Appetite decreased, Grade All, AE suspected related to study treatment [2] | Blood creatinine increased, Grade 3/4, AE suspected related to study treatment [2] | Blood creatinine increased, Grade All, AE suspected related to study treatment [2] | Diarrhea, Grade 3/4, AE suspected related to study treatment [2] | Diarrhea, Grade All, AE suspected related to study treatment [2] | Fatigue, Grade 3/4, AE suspected related to study treatment [2] | Leukopenia, Grade 3/4, AE suspected related to study treatment [2] | Leukopenia, Grade All, AE suspected related to study treatment [2] | Lymphopenia, Grade 3/4, AE suspected related to study treatment [2] | Lymphopenia, Grade All, AE suspected related to study treatment [2] | Nausea, Grade 3/4, AE suspected related to study treatment [2] | Neutropenia, Grade 3/4, AE suspected related to study treatment [2] | Neutropenia, Grade All, AE suspected related to study treatment [2] | Thrombocytopenia, Grade 3/4, AE suspected related to study treatment [2] | Thrombocytopenia, Grade All, AE suspected related to study treatment [2] | Vomiting, Grade 3/4, AE suspected related to study treatment [2] | Anemia, Grade 3/4, AE suspected related to study treatment [3] | Anemia, Grade All, AE suspected related to study treatment [3] | Appetite decreased, Grade 3/4, AE suspected related to study treatment [3] | Blood creatinine increased, Grade 3/4, AE suspected related to study treatment [3] | Blood creatinine increased, Grade All, AE suspected related to study treatment [3] | Diarrhea, Grade 3/4, AE suspected related to study treatment [3] | Diarrhea, Grade All, AE suspected related to study treatment [3] | Fatigue, Grade 3/4, AE suspected related to study treatment [3] | Leukopenia, Grade 3/4, AE suspected related to study treatment [3] | Leukopenia, Grade All, AE suspected related to study treatment [3] | Lymphopenia, Grade 3/4, AE suspected related to study treatment [3] | Lymphopenia, Grade All, AE suspected related to study treatment [3] | Nausea, Grade 3/4, AE suspected related to study treatment [3] | Nausea, Grade All, AE suspected related to study treatment [3] | Neutropenia, Grade 3/4, AE suspected related to study treatment [3] | Neutropenia, Grade All, AE suspected related to study treatment [3] | Thrombocytopenia, Grade 3/4, AE suspected related to study treatment [3] | Thrombocytopenia, Grade All, AE suspected related to study treatment [3] | Vomiting, Grade 3/4, AE suspected related to study treatment [3] | Vomiting, Grade All, AE suspected related to study treatment [3] | Anemia, Grade 3/4, AE suspected related to study treatment [4] | Anemia, Grade All, AE suspected related to study treatment [4] | Appetite decreased, Grade 3/4, AE suspected related to study treatment [4] | Appetite decreased, Grade All, AE suspected related to study treatment [4] | Blood creatinine increased, Grade 3/4, AE suspected related to study treatment [4] | Blood creatinine increased, Grade All, AE suspected related to study treatment [4] | Diarrhea, Grade 3/4, AE suspected related to study treatment [4] | Diarrhea, Grade All, AE suspected related to study treatment [4] | Fatigue, Grade 3/4, AE suspected related to study treatment [4] | Leukopenia, Grade 3/4, AE suspected related to study treatment [4] | Lymphopenia, Grade 3/4, AE suspected related to study treatment [4] | Nausea, Grade 3/4, AE suspected related to study treatment [4] | Nausea, Grade All, AE suspected related to study treatment [4] | Neutropenia, Grade 3/4, AE suspected related to study treatment [4] | Neutropenia, Grade All, AE suspected related to study treatment [4] | Thrombocytopenia, Grade 3/4, AE suspected related to study treatment [4] | Thrombocytopenia, Grade All, AE suspected related to study treatment [4] | Vomiting, Grade 3/4, AE suspected related to study treatment [4] | Vomiting, Grade All, AE suspected related to study treatment [4] | Anemia, Grade 3/4, AE suspected related to study treatment [5] | Anemia, Grade All, AE suspected related to study treatment [5] | Appetite decreased, Grade 3/4, AE suspected related to study treatment [5] | Blood creatinine increased, Grade 3/4, AE suspected related to study treatment [5] | Blood creatinine increased, Grade All, AE suspected related to study treatment [5] | Diarrhea, Grade 3/4, AE suspected related to study treatment [5] | Fatigue, Grade 3/4, AE suspected related to study treatment [5] | Leukopenia, Grade 3/4, AE suspected related to study treatment [5] | Nausea, Grade 3/4, AE suspected related to study treatment [5] | Neutropenia, Grade 3/4, AE suspected related to study treatment [5] | Thrombocytopenia, Grade 3/4, AE suspected related to study treatment [5] | Vomiting, Grade 3/4, AE suspected related to study treatment [5] | Vomiting, Grade All, AE suspected related to study treatment [5] | Anemia, Grade 3/4, AE suspected related to study treatment [6] | Appetite decreased, Grade 3/4, AE suspected related to study treatment [6] | Blood creatinine increased, Grade 3/4, AE suspected related to study treatment [6] | Diarrhea, Grade 3/4, AE suspected related to study treatment [6] | Fatigue, Grade 3/4, AE suspected related to study treatment [6] | Leukopenia, Grade 3/4, AE suspected related to study treatment [6] | Nausea, Grade 3/4, AE suspected related to study treatment [6] | Neutropenia, Grade 3/4, AE suspected related to study treatment [6] | Thrombocytopenia, Grade 3/4, AE suspected related to study treatment [6] | Thrombocytopenia, Grade All, AE suspected related to study treatment [6] | Vomiting, Grade 3/4, AE suspected related to study treatment [6] | Anemia, Grade 3/4, AE suspected related to study treatment [7] | Appetite decreased, Grade 3/4, AE suspected related to study treatment [7] | Appetite decreased, Grade All, AE suspected related to study treatment [7] | Blood creatinine increased, Grade 3/4, AE suspected related to study treatment [7] | Diarrhea, Grade 3/4, AE suspected related to study treatment [7] | Diarrhea, Grade All, AE suspected related to study treatment [7] | Fatigue, Grade 3/4, AE suspected related to study treatment [7] | Leukopenia, Grade 3/4, AE suspected related to study treatment [7] | Lymphopenia, Grade 3/4, AE suspected related to study treatment [7] | Lymphopenia, Grade All, AE suspected related to study treatment [7] | Nausea, Grade 3/4, AE suspected related to study treatment [7]
1 (25) n (%): Appetite decreased, Grade All, AE suspected related to study treatment [3] | Leukopenia, Grade All, AE suspected related to study treatment [4] | Diarrhea, Grade All, AE suspected related to study treatment [5] | Fatigue, Grade All, AE suspected related to study treatment [5] | Leukopenia, Grade All, AE suspected related to study treatment [5] | Lymphopenia, Grade 3/4, AE suspected related to study treatment [5] | Lymphopenia, Grade All, AE suspected related to study treatment [5] | Neutropenia, Grade All, AE suspected related to study treatment [5] | Thrombocytopenia, Grade All, AE suspected related to study treatment [5]
4 (100) n (%): Fatigue, Grade All, AE suspected related to study treatment [4]
2 (100) n (%): Fatigue, Grade All, AE suspected related to study treatment [2]
2 (40) n (%): Anemia, Grade All, AE suspected related to study treatment [6] | Leukopenia, Grade All, AE suspected related to study treatment [6] | Nausea, Grade All, AE suspected related to study treatment [6] | Vomiting, Grade All, AE suspected related to study treatment [6] | Anemia, Grade All, AE suspected related to study treatment [7]
